ROMK mod – human ROMK K+ channel modulation, primary screen | Tet-inducible ROMK, thallium flux fluorescence; actives lie on both sides | B-score at 10 µM | P48048 | 130,000 tested, 2% active;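 active = signal ratio slope over the read window, or its plate-corrected B-score, at least 3 SD from the plate mean, either direction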;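 also: B-score of the F/F0 ratio slope over 7 to 12 s after thallium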
Target sequence (P48048 whole entry, looked up): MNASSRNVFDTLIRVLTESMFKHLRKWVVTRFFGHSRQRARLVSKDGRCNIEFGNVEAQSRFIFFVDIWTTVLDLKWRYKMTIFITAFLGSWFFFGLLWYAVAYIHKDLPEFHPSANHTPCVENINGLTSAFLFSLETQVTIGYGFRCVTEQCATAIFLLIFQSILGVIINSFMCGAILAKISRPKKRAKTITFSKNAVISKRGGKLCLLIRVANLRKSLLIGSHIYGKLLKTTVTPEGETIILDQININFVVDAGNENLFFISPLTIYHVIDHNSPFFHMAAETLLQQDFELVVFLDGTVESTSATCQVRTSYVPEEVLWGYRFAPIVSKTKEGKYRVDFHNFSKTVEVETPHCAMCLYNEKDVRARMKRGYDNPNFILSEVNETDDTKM
Rad51 HR inh – blocks human Rad51 in homologous recombination; Q06609; hRad51 DNA strand exchange, fluorescence dequenching; inhibition, % at 10 µM; 200,000 tested, 0.085% active; AID 1385;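 active = inhibition above 40% at the single screening dose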
Target sequence (Q06609 whole entry, looked up): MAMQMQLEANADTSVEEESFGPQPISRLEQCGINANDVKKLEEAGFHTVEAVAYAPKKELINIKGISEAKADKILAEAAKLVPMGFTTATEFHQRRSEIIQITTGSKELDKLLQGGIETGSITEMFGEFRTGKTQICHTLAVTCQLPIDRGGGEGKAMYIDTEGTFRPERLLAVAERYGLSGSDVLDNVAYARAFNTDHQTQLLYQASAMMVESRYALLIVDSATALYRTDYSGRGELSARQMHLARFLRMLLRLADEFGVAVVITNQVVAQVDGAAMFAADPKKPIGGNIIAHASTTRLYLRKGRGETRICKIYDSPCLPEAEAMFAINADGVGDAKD
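Test system: preformed human Rad51 ssDNA filaments. Compound dosing: single dose, 10 µM final compound. Incubation: filaments 15 min 37 °C, then compound 30 min. Technique: FRET fluorescence dequenching, excitation 485 nm, emission 520 nm. Read-out basis: percent inhibition from fluorescence, normalised to plate control and blank means. Benchmarks: plate controls and plate blanks.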
KCC2 mod – KCC2 (human) Cl- transport modulation | KCC2 cells, thallium flux FluoZin-2 fluorescence | 190,000 tested, 2.2% active | AID 1456 | B-score of Tl+ flux slope (higher = more flux/activation; lower = inhibition) at 10 µM | Q9H2X9;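 active = thallium flux slope and its plate-corrected score both differing from the plate sample mean at a set confidence after two filtering rounds, in either direction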;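 also: slope of fluorescence scaled to starting intensity during 10 to 20 s after thallium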
PKD1 kinase inh – blocks activity of human protein kinase D1; Q15139; PKD1 kinase fluorescence polarization assay; inhibition, % (no concentration beside the values); 200,000 tested, 0.056% active; AID 797; in the data active = inhibition above about 50%
KCC2 secondary – KCC2 (human) modulation, secondary assay. HEK293-KCC2, thallium flux, FluoZin2 fluorescence; hits give high values. AID 1713. 3,700 tested, 15% active. normalised thallium flux (F/F0 slope) at 10 µM. shares compounds with KCC2 mod;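 active = thallium flux slope above the same plate's solvent-only control mean plus 3 SD; inconclusive = the two replicate wells disagree; inactive = no significant difference from solvent-only control wells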
KCC2 bumet counter – thallium flux despite bumetanide block in KCC2 cells, secondary assay 3 | shares compounds with KCC2 mod | normalized thallium flux at 10 µM | AID 1714 | 3,700 tested, 49% active | HEK293-KCC2 + bumetanide/ouabain, thallium flux FluoZin2; hits give high values;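 active = thallium entry rate above the same plate's blocked-transporter control wells by more than 3 SD; inconclusive = the two repeat wells disagree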;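 also: raw slope of fluorescence over initial fluorescence between 10 and 20 s after thallium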
KCC2 sec2 – confirmation of human KCC2 transport modulators; AID 1715; normalized thallium flux at 10 µM; 3,700 tested, 23% active; HEK293-KCC2, thallium flux FluoZin2 fluorescence; actives lie on both sides; F/F0 rise rate, 10–20 s post-thallium; shares compounds with KCC2 mod;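 active = thallium flux slope more than 3 SD above or below the plate's solvent-only control mean, mostly below; inconclusive = the two repeat wells disagreed; inactive = no significant shift from solvent-only controls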
HEK counter1 – counter-screen for KCC2 modulators: effect in parental HEK293 cells. thallium flux rate (normalised fluorescence) at 10 µM. thallium flux FluoZin2, ouabain; baseline-ratio fluorescence slope, 10–20 s after thallium. AID 1716. shares compounds with KCC2 mod. 3,700 tested, 46% active;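 active = thallium flux rate significantly above the same plate's solvent-only control wells, beyond their mean plus 3 SD; inconclusive = the two replicate wells gave conflicting results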
KCC2 retest ouab – confirmation of human KCC2 modulators with ouabain. HEK293-KCC2, thallium flux FluoZin2 fluorescence; bidirectional: low = inhibitor, high = activator. AID 1717. raw Tl+ flux slope (below DMSO = inhibition, above = activation) at 10 µM. 3,700 tested, 48% active. shares compounds with KCC2 mod;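 active = thallium flux slope beyond 3 SD from same-plate DMSO control mean in most replicates, usually higher, sometimes lower; inconclusive = repeat tests gave conflicting results; inactive = no significant difference from controls in most replicates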;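 also: slope of initial-normalized fluorescence between seconds 10 and 20 after thallium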
HEK counter2 – counter-screen for KCC2 modulators: effect in parental HEK293 cells | thallium flux FluoZin-2 fluorescence slope | 3,700 tested, 33% active | thallium flux slope at 10 µM | shares compounds with KCC2 mod;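 active = thallium flux slope above the same plate's solvent-control mean plus 3 SD in both duplicate wells; inconclusive = duplicate wells that disagreed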;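 also: run without ouabain in cells lacking the KCC2 cotransporter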
Of the large screens only hits and unclear results are named; the others gave an inactive call (follow-up assays come after a bar, where shown). Sampled rows, rich in hits. Any-hit rate of the full collection: about 3%.

COc1ccccc1-c1cc(C(=O)N2CCCc3ccccc32)no1	KCC2 mod -3.9 | KCC2 secondary inactive | KCC2 bumet counter inactive | KCC2 sec2 inactive | HEK counter1 inconclusive | KCC2 retest ouab 0.016 | HEK counter2 inactive
CCCCN(CC)S(=O)(=O)c1ccc(C(=O)Nc2nnc(-c3cccs3)o2)cc1	KCC2 mod 23 | KCC2 secondary 0.016 | KCC2 bumet counter 0.075 | KCC2 sec2 inactive | HEK counter1 0.036 | KCC2 retest ouab 0.05 | HEK counter2 0.011
Cc1ccnc(SCC(=O)c2cc3ccccc3o2)n1	none
COc1ccc(-c2cc(C(=O)NNC(=S)NC(=O)c3c(-c4ccccc4)noc3C)[nH]n2)cc1	none
Cc1ccc(NC(=S)NNc2ncc(C(F)(F)F)cc2Cl)cc1	KCC2 mod 16.7 (no result: ROMK mod) | KCC2 secondary inconclusive | KCC2 bumet counter 0.0783 | KCC2 sec2 inactive | HEK counter1 0.0126 | KCC2 retest ouab 0.0418 | HEK counter2 0.0118
CC(C)CCNC(=O)C1CCC(=O)N1C(C)C (stereo not given)	none (no result: ROMK mod, Rad51 HR inh)
FC(F)(F)c1ccc(Cl)c(NC(=S)N/N=C/c2ccccc2Cl)c1	KCC2 mod 5.44 (no result: ROMK mod, PKD1 kinase inh) | KCC2 secondary inactive | KCC2 bumet counter 0.034 | KCC2 sec2 inactive | HEK counter1 0.01 | KCC2 retest ouab inconclusive | HEK counter2 inactive
O=C(O)CC(Sc1n[nH]c(=S)s1)C(=O)O (stereo not given)	none (no result: ROMK mod, PKD1 kinase inh)
Cc1cccc(NC(=O)CCCn2cc([N+](=O)[O-])cn2)n1	none
COc1ccc(C(=O)Nc2ccccc2C(=O)NC(Cc2c[nH]c3ccccc23)C(=O)O)cc1 (stereo not given)	none
Cc1ccc(C(=O)N2CCCC2)cc1Br	KCC2 mod -3.1 | KCC2 secondary inactive | KCC2 bumet counter inconclusive | KCC2 sec2 inactive | HEK counter1 inactive | KCC2 retest ouab inactive | HEK counter2 inactive
CCn1c(-c2ccccc2)c(C(=O)CCl)c2ccccc21	KCC2 mod -4.3 | KCC2 secondary inactive | KCC2 bumet counter 0.0028 | KCC2 sec2 inactive | HEK counter1 0.0049 | KCC2 retest ouab 0.017 | HEK counter2 0.008
CCC(=O)NNC(=S)NC(=O)c1ccc(C)cc1	KCC2 mod 7.6 | KCC2 secondary inconclusive | KCC2 bumet counter 0.02 | KCC2 sec2 inactive | HEK counter1 0.013 | KCC2 retest ouab inactive | HEK counter2 inconclusive
CC(C)n1c(=O)[nH][nH]c1=S	none (no result: ROMK mod, PKD1 kinase inh)
CCOc1ccc(NS(=O)(=O)c2ccc(NS(=O)(=O)c3ccccc3)cc2)cc1	none (no result: KCC2 mod) | KCC2 secondary inactive | KCC2 bumet counter inactive | KCC2 sec2 inactive | HEK counter1 inactive | KCC2 retest ouab inconclusive | HEK counter2 inactive
O=C(NC(=S)NCC1CCCO1)c1ccc(Cl)cc1Cl (stereo not given)	KCC2 mod 9 (no result: Rad51 HR inh) | KCC2 secondary inactive | KCC2 bumet counter 0.029 | KCC2 sec2 inactive | HEK counter1 0.011 | KCC2 retest ouab inconclusive | HEK counter2 inactive
Cc1ccc(S(=O)(=O)CC(=O)c2cc(C)c(O)c(C)c2)cc1	none
O=C(Cc1csc(-c2ccccc2)n1)NCc1ccc(F)cc1	KCC2 mod -5.22 (no result: ROMK mod) | KCC2 secondary inactive | KCC2 bumet counter inactive | KCC2 sec2 0.0297 | HEK counter1 inactive | KCC2 retest ouab 0.0157 | HEK counter2 inactive
O=C1O[C@@H]([C@H](O)CO)C(O)=C1O	none (no result: ROMK mod, KCC2 mod, PKD1 kinase inh)
CCOc1ccc(-n2c(C)nc3cc(C(=O)NCc4ccc5c(c4)OCO5)ccc32)cc1	none
CC(C)CNC(=O)c1c(N)n(/N=C/c2cccnc2)c2nc3ccccc3nc12	none (no result: Rad51 HR inh, KCC2 mod, PKD1 kinase inh)
O=C(Nc1nc2ccc(S(=O)(=O)N3CCCCC3)cc2s1)c1ccncc1	KCC2 mod -6.2 (no result: ROMK mod) | KCC2 secondary inactive | KCC2 bumet counter inactive | KCC2 sec2 inactive | HEK counter1 inactive | KCC2 retest ouab inactive | HEK counter2 inactive
C=CCNC(=O)c1scc2c1CCCC2	none
CC(=O)NNC(=S)NC(=O)c1ccc(C)cc1	none (no result: ROMK mod)
O=C(Nc1cccc(S(=O)(=O)NC2=NCCCCC2)c1)C1COc2ccccc2O1 (stereo not given)	none
Cn1c(=O)c([N+](=O)[O-])c(NCc2ccccc2Cl)c2ccccc21	KCC2 mod -4.51 (no result: ROMK mod, PKD1 kinase inh) | KCC2 secondary inactive | KCC2 bumet counter inactive | KCC2 sec2 inconclusive | HEK counter1 0.00626 | KCC2 retest ouab inconclusive | HEK counter2 inconclusive
COc1cccc(N2[C@@H](CC(=O)O)c3ccc(/C=C/C(=O)O)cc3S2(=O)=O)c1	none (no result: ROMK mod, KCC2 mod, PKD1 kinase inh)
CCOc1ccc(NC(=O)CN2CCC(n3cnc4cc(F)ccc43)CC2)cc1	none
CC(C)Oc1cc(N)c(Cl)cc1Cl	none
CCOC(=O)NNc1ccc2nonc2c1[N+](=O)[O-]	KCC2 mod 13 (no result: ROMK mod, PKD1 kinase inh) | KCC2 secondary inactive | KCC2 bumet counter 0.013 | KCC2 sec2 inactive | HEK counter1 0.013 | KCC2 retest ouab 0.024 | HEK counter2 0.013
O=C(Nc1ccc(Cl)cc1)N1CCC(CO)(Cc2ccccc2)CC1	KCC2 mod -3.2 | KCC2 secondary inactive | KCC2 bumet counter inconclusive | KCC2 sec2 inactive | HEK counter1 inactive | KCC2 retest ouab inconclusive | HEK counter2 inactive
CC(C)(C)NC(=O)C(c1cccs1)N(CC1CCCO1)C(=O)c1ccc(-c2ccccc2)[nH]1 (stereo not given)	KCC2 mod -6.6 (no result: ROMK mod) | KCC2 secondary inactive | KCC2 bumet counter inactive | KCC2 sec2 0.022 | HEK counter1 inactive | KCC2 retest ouab 0.01 | HEK counter2 inactive
COc1ccc(OC)c2sc(NC(=O)c3ccc(Cl)s3)nc12	none (no result: ROMK mod, KCC2 mod)
Cc1nc2c(Br)c3nc(C(F)(F)F)[nH]c3c(Br)c2[nH]1	KCC2 mod -7.6 (no result: ROMK mod) | KCC2 secondary inactive | KCC2 bumet counter inactive | KCC2 sec2 inactive | HEK counter1 inactive | KCC2 retest ouab inactive | HEK counter2 inactive
Cc1ccc(CCc2nnc(SCC(=O)Nc3cc(Cl)ccc3Cl)n2-c2ccccc2)o1	KCC2 mod -4.7 | KCC2 secondary inactive | KCC2 bumet counter inactive | KCC2 sec2 inactive | HEK counter1 inactive | KCC2 retest ouab inactive | HEK counter2 inactive
C[N+]1(CC(O)COCC2COc3ccccc3O2)CCOCC1 (stereo not given)	none
CC(C)CC(OC(=O)c1nsc(Cl)c1Cl)C(=O)NCc1cccs1 (stereo not given)	KCC2 mod -3.69 | KCC2 secondary inactive | KCC2 bumet counter inactive | KCC2 sec2 inactive | HEK counter1 inactive | KCC2 retest ouab inactive | HEK counter2 inactive
O=C(N/N=C/c1ccc[nH]1)c1ccc([N+](=O)[O-])cc1	none (no result: ROMK mod, Rad51 HR inh)
